Results published in ChEMBL document CHEMBL1140214, “Antitumor activity of new substituted 3-(5-imidazo[2,1-b]thiazolylmethylene)-2-indolinones and 3-(5-imidazo[2,1-b]thiadiazolylmethylene)-2-indolinones: selectivity against colon tumor cells and effect on cell cycle-related events” (2008).

What was measured:
[1] = Antitumor activity against human ovarian cancer cells after 48 hrs by SRB assay; assay type: functional, Cancer cell lines; details: for TGI: read-out: pTGI (converted)
Summary of the method: (§1)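 NCI 60-cell panel two-stage screen: a single-dose pass at 10^-5 M, then five-dose testing for active compounds. Compounds were dissolved in DMSO and tested at five 10-fold dilutions, the highest 10^-4 M (10^-3 M in some cases). Results are given as the negative log molar concentration at three end points: pGI50, pTGI (total growth inhibition) and pLC50. Means are panel-subtype averages.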

[2] = Antitumor activity against human Colon cancer cells after 48 hrs by SRB assay; assay type: functional, Cancer cell lines; details: for GI50 / LC50 (50% lethal concentration) / TGI: Homo sapiens, Cancer cell lines, 48 h; for TGI: read-out: pTGI (converted); summary of the method: as §1
Melanoma cell = assay: Antitumor activity against human Melanoma cells after 48 hrs by SRB assay; assay type: functional; details: for CC50: read-out: pLC50 (the source's name) (converted); for TGI: read-out: pTGI (converted); summary of the method: as §1
NSCLC = assay: Antitumor activity against human NSCLC cells after 48 hrs by SRB assay; assay type: functional; details: for TGI: read-out: pTGI (converted); summary of the method: as §1
[3] = Antitumor activity against human CNS cancer cells after 48 hrs by SRB assay; assay type: functional, Cancer cell lines; details: for TGI: read-out: pTGI (converted); summary of the method: as §1
Leukemia cell = assay: Antitumor activity against human Leukemia cells after 48 hrs by SRB assay; assay type: functional; details: for TGI: read-out: pTGI (converted); summary of the method: as §1
[4] = Antitumor activity against human renal cancer cells after 48 hrs by SRB assay; assay type: functional, Cancer cell lines; details: for TGI: read-out: pTGI (converted); summary of the method: as §1
[5] = Antitumor activity against human Breast cancer cells after 48 hrs by SRB assay; assay type: functional, Cancer cell lines; details: for TGI: read-out: pTGI (converted); summary of the method: as §1
[6] = Antitumor activity against human prostate cancer cells after 48 hrs by SRB assay; assay type: functional, Cancer cell lines; details: for GI50 / TGI: Homo sapiens, Cancer cell lines, 48 h; for TGI: read-out: pTGI (converted); summary of the method: as §1
[7] = Homo sapiens, Cancer cell lines, 48 h
[8] = Homo sapiens, Melanoma cell, 48 h, read-out: pGI50 (converted)
[9] = Homo sapiens, Cancer cell lines, 48 h, read-out: pGI50 (converted)
[10] = Homo sapiens, Leukemia cell, 48 h
[11] = Homo sapiens, Melanoma cell, 48 h

Row | SMILES | GI [1] | GI50 [1, 7] | GI [2] | GI50 [2] | GI50 (Melanoma cell) | GI50 (Melanoma cell; [8]) | GI (NSCLC) | GI50 (NSCLC; Homo sapiens, NSCLC, 48 h) | GI50 [3] | GI50 [3, 9] | GI (Leukemia cell) | GI50 (Leukemia cell; [10]) | GI [4] | GI50 [4, 7] | GI [5] | GI50 [5, 7] | GI [6] | GI50 [6] | TGI (Melanoma cell; [11]) | TGI (NSCLC; Homo sapiens, NSCLC, 48 h) | also measured
1 | Cc1nn2c(/C=C3/C(=O)Nc4ccccc43)c(C)nc2s1 | 50.12 µM | 50.1 µM | 9.33 µM | 9.33 µM | 45.71 µM | 45.7 µM | 38.9 µM | 38.9 µM | 48.98 µM | 49 µM | 16.22 µM | 16.2 µM | 61.66 µM | 61.7 µM | 22.91 µM | 22.9 µM | 47.86 µM | 47.9 µM |  |  | 
2 | COc1ccc(OC)c(-c2nc3sccn3c2/C=C2/C(=O)N(C)c3ccccc32)c1 | 29.51 µM | 29.5 µM | 23.44 µM | 23.4 µM | 19.5 µM | 19.5 µM | 26.92 µM | 26.9 µM | 21.38 µM | 21.4 µM | 7.41 µM | 7.41 µM | 27.54 µM | 27.5 µM | 15.85 µM | 15.8 µM | 25.12 µM | 25.1 µM | 47.9 µM | 74.1 µM | TGI [1, 7]: 81.3 µM; LC50 (50% lethal concentration) [2]: 95.5 µM; TGI [2]: 67.6 µM; CC50 (Melanoma cell; [11]): 87.1 µM; LC50 [3, 7]: 97.7 µM; TGI [3, 7]: 57.5 µM; LC50 (concentration killing 50% of cells) (Leukemia cell; [10]): 97.7 µM; TGI (Leukemia cell; [10]): 44.7 µM; TGI [4, 7]: 72.4 µM; TGI [5, 7]: 53.7 µM; TGI [6]: 91.2 µM
3 | Cc1nn2c(/C=C3/C(=O)Nc4ccc(Cl)cc43)c(C)nc2s1 | 52.48 µM | 52.5 µM | 14.13 µM | 14.1 µM | 41.69 µM | 41.7 µM | 53.7 µM | 53.7 µM | 29.51 µM | 29.5 µM | 14.13 µM | 14.1 µM | 56.23 µM | 56.2 µM | 28.18 µM | 28.2 µM | 43.65 µM | 43.7 µM | 97.7 µM | 89.1 µM | TGI [3, 7]: 97.7 µM; TGI (Leukemia cell; [10]): 81.3 µM; TGI [5, 7]: 83.2 µM
4 | Cc1ccc(-c2nc3sc(C)cn3c2/C=C2/C(=O)Nc3ccc(Cl)cc32)cc1 | 14.45 µM | 14.5 µM | 18.62 µM | 18.6 µM | 14.79 µM | 14.8 µM | 13.49 µM | 13.5 µM | 6.61 µM | 6.61 µM | 22.91 µM | 22.9 µM | 12.59 µM | 12.6 µM | 12.59 µM | 12.6 µM | 22.39 µM | 22.4 µM | 31.6 µM | 37.2 µM | LC50 (concentration killing 50% of cells) [1, 7]: 74.1 µM; TGI [1, 7]: 34.7 µM; LC50 (50% lethal concentration) [2]: 79.4 µM; TGI [2]: 43.7 µM; CC50 (Melanoma cell; [11]): 66.1 µM; LC50 (NSCLC; Homo sapiens, NSCLC, 48 h): 69.2 µM; LC50 [3, 7]: 55 µM; TGI [3, 7]: 20.4 µM; TGI (Leukemia cell; [10]): 72.4 µM; LC50 (concentration killing 50% of cells) [4, 7]: 64.6 µM; TGI [4, 7]: 32.4 µM; LC50 [5, 7]: 75.9 µM; TGI [5, 7]: 38.9 µM; TGI [6]: 55 µM
